# UBC13 inh – UBC13 polyubiquitin chain formation inhibitors, primary screen, biochemical, TR-FRET, uHTS; Ubiquitin-conjugating enzyme E2 N (Homo sapiens), P61088; inhibition, % at 20 µM; actives 0.47% (n = 330,000); AID 485273, 2010; in the data active means inhibition above about 45%, passing the limit was not always enough; inconclusive means no clear call, values can overlap the other calls
# UPR XBP1 act – activators of adaptive XBP1 UPR arm, primary screen, cell-based, CHO-XBP1 luciferase reporter, luminescence, uHTS; IRE1-XBP1 UPR activation; percent of tunicamycin response, DMSO as zero; activation, % at 20 µM; actives 0.33% (n = 330,000); AID 463104, 2010;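 active means versus positive control, 20 µM dose yields 30% or more activation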;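 further: 100% = tunicamycin at 10 µg/mL and 0% = DMSO only wells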
#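 Material: IRE1-XBP1 luciferase reporter CHO line / Quantity: one thousand reporter cells per well / Buffer or medium: F12 with 10% serum / Compound: 20 µM single concentration, DMSO 1% / Times: 6 h treatment, 37 °C / Detection: Steady-Glo luciferase glow luminescence, 10 min after reagent addition / Benchmarks: tunicamycin high, DMSO low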
# Mdm2 MdmX PPI – inhibitors of human Mdm2-MdmX association, primary screen, cell-based, luminescence, split luciferase, SaOS-2, uHTS; inhibition, % at 8 µM; SaOS-2 split-luciferase Mdm2/MdmX complementation; actives 3% (n = 330,000); AID 485346, 2010; Protein Mdm4 (Homo sapiens) + E3 ubiquitin-protein ligase Mdm2 (Homo sapiens), …;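 active means inhibition of at least 50% at 8 µM in the primary screen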
# Target sequence (O15151 whole entry, looked up): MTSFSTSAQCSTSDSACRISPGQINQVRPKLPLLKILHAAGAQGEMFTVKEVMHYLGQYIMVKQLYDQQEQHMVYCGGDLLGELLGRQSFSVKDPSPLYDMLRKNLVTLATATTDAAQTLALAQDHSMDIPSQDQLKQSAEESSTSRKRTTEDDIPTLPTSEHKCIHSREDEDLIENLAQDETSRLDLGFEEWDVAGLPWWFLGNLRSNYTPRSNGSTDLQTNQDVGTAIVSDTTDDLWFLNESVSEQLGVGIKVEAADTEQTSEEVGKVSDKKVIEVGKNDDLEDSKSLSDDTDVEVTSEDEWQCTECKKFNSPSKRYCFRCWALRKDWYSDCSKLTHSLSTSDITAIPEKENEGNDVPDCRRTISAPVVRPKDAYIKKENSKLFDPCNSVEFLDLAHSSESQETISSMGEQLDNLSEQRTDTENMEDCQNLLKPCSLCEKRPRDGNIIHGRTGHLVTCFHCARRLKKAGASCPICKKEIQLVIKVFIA
# Target sequence (Q00987 whole entry, looked up): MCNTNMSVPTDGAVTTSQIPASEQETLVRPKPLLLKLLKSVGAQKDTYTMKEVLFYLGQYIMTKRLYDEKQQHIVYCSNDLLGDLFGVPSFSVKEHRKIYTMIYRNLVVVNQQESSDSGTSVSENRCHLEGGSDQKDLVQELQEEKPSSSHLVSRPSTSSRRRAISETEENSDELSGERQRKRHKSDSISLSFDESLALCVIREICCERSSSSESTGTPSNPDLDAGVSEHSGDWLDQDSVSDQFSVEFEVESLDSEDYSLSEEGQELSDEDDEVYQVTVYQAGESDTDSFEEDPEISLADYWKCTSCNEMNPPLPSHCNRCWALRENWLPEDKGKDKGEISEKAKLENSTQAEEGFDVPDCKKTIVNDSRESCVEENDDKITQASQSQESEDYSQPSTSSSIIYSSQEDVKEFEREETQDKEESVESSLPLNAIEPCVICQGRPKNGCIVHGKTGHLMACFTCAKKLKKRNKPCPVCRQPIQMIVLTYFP
# Apaf-1 inh – inhibitors of human Apaf-1 apoptosome, primary screen, biochemical, DEVD-Rh110 fluorescence, uHTS | actives 0.71% (n = 330,000) | AID 489030, 2010 | reconstituted apoptosome caspase-3 activity | inhibition, % at 20 µM | Apoptotic protease-activating factor 1 (Homo sapiens), O14727; active means inhibition of at least 40% at 20 µM;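 further: plate controls were DMSO wells for no effect and DEVD-CHO caspase inhibitor wells for full effect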
#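 detection = Rh110 fluorescence intensity | test system = biochemical Apaf-1 apoptosome reconstitution | also added = cytochrome c and DEVD-Rh110 substrate | schedule = 30 min plus 50 min, RT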
# CHOP UPR activ – activators of apoptotic CHOP UPR arm, primary screen, cell-based, CHO-CHOP luciferase reporter, luminescence, uHTS | UPR activation; percent of tunicamycin response over DMSO baseline | activation, % at 10 µM | actives 0.34% (n = 330,000) | AID 449763, 2010;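 active means at 10 µM dose, activation of 40% or more, normalized to positive control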;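 further: 100% = tunicamycin at 10 µg/mL and 0% = DMSO alone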
#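 measured by = luciferase luminescence | assay system = CHO-CHOP cells, stable luciferase reporter of PERK-eIF2a-CHOP signalling | amount = 500 reporter cells seeded per well | timing = 6 h compound exposure at 37 °C after overnight seeding | controls = positive tunicamycin 10 µg/mL, negative DMSO alone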
# Mdm2 MdmX conf – Mdm2-MdmX complex disruptors, retested hits, confirmation, luminescence, single concentration | actives 55% (n = 10,000) | AID 489028, 2010 | inhibition, % at 8 µM | Mdm2-MdmX binding, luminescent assay | shares compounds with Mdm2 MdmX PPI; in the data active means inhibition above about 40%
# Full FLuc ctr – full-length luciferase signal inhibition, confirmation, counter-screen for Mdm2/MdmX interaction inhibitor project, cell-based, single concentration, SaOS-2. shares compounds with Mdm2 MdmX PPI. SaOS-2 full-length luciferase counterscreen, luminescence. inhibition, % at 8 µM. actives 77% (n = 6,200). AID 504607, 2011;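 active means mean inhibition at 8 µM reaching about 37%, which flags the compound as non-specific, limit read from the data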;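 further: p53-null SaOS-2 cells with luciferase driven by a doxycycline-inducible promoter; compound on cells about two nights before reading with doxycycline added after day one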
# * = called active by the depositor; ? = inconclusive; . = no result shown. In the library only some 4.1% were active in any assay of this set; here they are far more common.
SMILES,UBC13 inh,UPR XBP1 act,Mdm2 MdmX PPI,Apaf-1 inh,CHOP UPR activ,Mdm2 MdmX conf,Full FLuc ctr
Cc1ccccc1OCc1occc1C(=O)Nc1cccc(-n2cnnn2)c1,7,-3,59*,19,1,47*,47*
Cc1c(C(=O)Nc2ccc(Cl)cc2)c2ccccn2c1C(=O)c1ccccc1,12,-4,59*,8,1,0,.
CC(C)CC(=O)NC(c1cccs1)c1ccc2cccnc2c1O (configuration not stated),-18,0,72*,2,5,85*,25
COc1ccc(NC(=O)/C(=C\c2cc(OC)c(OC)cc2[N+](=O)[O-])NC(=O)c2ccccc2)cc1,-3,-6,52*,0,-2,-11,.
CC(C)CC(NS(=O)(=O)c1cccc(C(=O)O)c1)C(=O)O (configuration not stated),-6,-3,-9,-1,0,.,.
COc1cccc(NC(=O)Nc2nnc(-c3ccccc3SCc3ccccc3)s2)c1,-9,4,53*,-1,4,33,.
Cc1nn(-c2ccccc2)c(Cl)c1CN(C(=O)CCl)c1cccc2ccccc12,-4,0,99*,16,8,99*,53*
Cc1cc[n+](C2=C([O-])c3ccccc3C(=O)/C2=N\S(=O)(=O)c2cccs2)cc1C,-111,0,37,31,0,.,.
COC(=O)C1C(=O)c2c([nH]c(C(=O)OC3CCCC3)c2C)CC1C (configuration not stated),0,2,-73,4,5,.,.
CN(C)C(CNC(=O)C1CC(=O)N(Cc2ccccc2)C1)c1ccccc1 (configuration not stated),0,-1,6,6,1,.,.
COCCn1c(C)cc(C(=O)CSc2nnc3ccccn23)c1C,-1,-8,54*,1,-9,62*,113*
O=C(Oc1cccc(/C=N/Nc2nc(Nc3ccccc3)nc(N3CCOCC3)n2)c1)c1ccco1,1,3,58*,-4,9,49*,118*
COCCCNC1=C(Cl)C(=O)c2ccccc2C1=O,-280,3,6,33,5,.,.
O=C(Nc1cccc(-c2cn3ccccc3n2)c1)c1cccc(Cl)c1,6,9,75*,18,4,-8,.
CSc1ccc(-c2nnn(CC(=O)NCc3ccccc3)n2)cc1,-6,-2,50,5,-1,30,.
C#CCOCCOCCOCCNc1nc(N2CCN(C(=O)CCCCCCCCCCNC(=O)[C@H]([C@@H](C)CC)n3cc(CCCCCN)nn3)CC2)nc(N2CCN(C(=O)CCCCCCCCCCNC(=O)[C@@H]([C@H](C)O)n3cc(C)nn3)CC2)n1,118*,18,98*,50*,3,55*,40*
COc1ccc(S(=O)(=O)N2c3ccccc3OCC2c2ccccc2)cc1 (configuration not stated),-5,3,51*,15,1,72*,48*
CCN(C(=O)C(C)Sc1nnc(-c2ccncc2)n1C)C1CCCCC1 (configuration not stated),1,-2,-22,-5,1,.,.
O=C(Oc1c(Cl)cc(Cl)c2cccnc12)c1ccco1,-8,3,71*,10,0,60*,36*
CC(=O)c1cccc(CN2CCC(C(=O)Nc3ccc(-c4cccc(C)c4)cc3)CC2)c1,17,-1,52*,29,1,18,.
COc1cc(/C=N\NC(=O)c2ccc(-c3ccccc3)cc2)ccc1OCC(N)=O,9,7,50*,9,26,31,.
COc1ccc(-c2cc(C(=O)Nc3cc(Cl)ccc3O)no2)cc1,-4,1,6,-8,7,.,.
O=C(NC1C2CCCC1CN(C1CC1)C2)c1ccc(Cl)cc1 (configuration not stated),0,1,-6,8,1,.,.
CCOc1cc(/C=N/Nc2nc(C)cc(=O)[nH]2)ccc1O,-4,-2,10,6,0,.,.
Cn1c(Oc2ccc(Cl)cc2)c(C=O)c2ccccc21,14,-7,50*,13,-3,41*,34
SMILES,UBC13 inh,UPR XBP1 act,Mdm2 MdmX PPI,Apaf-1 inh,CHOP UPR activ,Mdm2 MdmX conf,Full FLuc ctr
CN(C)S(=O)(=O)c1ccc(-c2csc(N/N=C/c3ccco3)n2)cc1,7,-5,72*,-14,2,36,.
CCOC(=O)c1nc(NNC(=O)c2ccc([N+](=O)[O-])cc2)sc1C,-40,-5,58*,-2,-3,46*,27
Clc1c2c(nc3ccccc13)CCC2,4,-5,-10,-1,-2,.,.
CCCC(C)c1nnc(NC(=O)C2CC(=O)N(CCc3ccc(F)cc3)C2)s1 (configuration not stated),-8,-6,11,15,3,.,.
COc1ccc(Nc2nccc(-c3cccc(N)c3)n2)cc1,-4,-5,65*,12,-1,-13,.
C1CCC(c2nn3c(-c4n[nH]c5c4CCC5)nnc3s2)CC1,-5,3,29,23,1,.,.
Cc1nnnn1/C(=C\c1ccccc1)C(=O)OCC(=O)Nc1cccc(S(=O)(=O)N(C)C)c1,-3,-5,72*,0,7,39,34
Cc1cc(OC2CCCCC2)nc(NCc2ccccc2)n1,5,-1,50*,2,1,31,.
CCNc1nc(NCC)n2c(SCC(=O)Nc3cccc(Cl)c3)nnc2n1,-5,0,11,8,-1,.,.
Brc1ccc(/C=N/Nc2ncnc3c2cnn3Cc2ccccc2)cc1,-3,17,95*,-1,1,48*,68*
CCN(CC)CCNc1ncnc2c1[nH]c1ccc(OC)cc12,23,-2,-2,3,0,.,.
CCN1CCN(S(=O)(=O)c2ccc(Cl)c(C(=O)N(C)Cc3ccc(Cl)cc3Cl)c2)CC1,29,-7,41,28,1,.,.
CN(C)/C=N/c1[nH]ncc1C#N,8,0,8,-3,1,.,.
COC(=O)c1ccc(OCC2c3cc(OC)c(OC)cc3CCN2C(C)=O)cc1 (configuration not stated),-5,-1,-1,-11,-2,.,.
CCOC(=O)N1C(=O)[C@@](c2ccc(Cl)cc2)(C(C)C)N1C(=O)OCC,3,-5,88*,9,31,62*,33

# Screening data as filed in PubChem BioAssay.
